Experiment: Toxicity liver stage against HepG2, at 10uM
Assay type: cell-based
Design: test concentration 10 uM, cell line HepG2-A16-CD81EGFP
Settings: human, HepG2-A16-CD81EGFP cells; read-out: INHIBITION
Summary of the method: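 Uninfected HepG2-A16-CD81EGFP cells, 3 × 10^3 per well, 1536-well, plated on prespotted compound at 10 μM final, parasite-free screening media added to match infected plates; puromycin 10 μM positive, DMSO 0.5% negative; run in parallel with 48 h PbLuc assay at 37 °C, 5% CO2; viability by CellTiter-Glo luminescence, normalized to controls.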

| SMILES | cytotoxicity at 10 µM [%] |
| --- | --- |
| Cn1ccnc1CCNS(=O)(=O)c1cccnc1 | 10.7 |
| COc1ccc2nnc(CCCC(=O)Nc3nc4c(s3)CCC4)n2n1 | -5.01 |
| CC1CCN(C(=O)CSc2nc3c(cnn3CCO)c(=O)[nH]2)CC1 | 7.98 |
| Cc1ccnc(OCC(=O)N2CCCC2)n1 | -10.2 |
| CN(CC1CC1)c1ccc2ccc(C(=O)NCCc3ccccc3)cn12 | -1.83 |
| COCc1cncc2c1CCN(C(=O)c1ccsc1)C2 | 2.43 |
| Cc1nocc1C(=O)N1CCCC2(CCN(c3cnn(C)c3)C2=O)C1 (configuration not stated) | 2.43 |
| COCCn1ccc2c(cnc3nc(SC)nn32)c1=O | -17.4 |
| O=C(NC1CCCC1)N1CCCCC1c1nc(C2CC2)no1 (configuration not stated) | -9.52 |
| Cc1nn(C)c2cnn(Cc3ccc(C(=O)NCC4CC4)o3)c12 | 6.06 |
| Cc1nc(NCCc2ccccc2)cc(C(=O)N2CCOCC2)n1 | -3.01 |
| CCn1ccc(C(=O)NCCCN2CCOCC2)n1 | -7.9 |
| O=S(=O)(c1cn[nH]c1)N1CCC(O)(CN2CCOCC2)C1 (configuration not stated) | 2.5 |
| O=C(c1ccncc1)N1CCCC(C2=Nc3ccccc3S(=O)(=O)N2)C1 (configuration not stated) | 4.26 |
| O=C(NCCCn1ccnc1)C1COCC(=O)N1Cc1ccccc1 (configuration not stated) | 12.3 |
| Cc1ccc(C2CN(CCS(C)(=O)=O)CCO2)c(C)c1 (configuration not stated) | 3.03 |
| CCOCCC(=O)NCCNc1nccc(C(F)(F)F)n1 | 2.88 |
| c1csc(N2CCN(c3ncnc4sccc34)CC2)n1 | 34.6 |
| COc1cc(CNc2cc(-c3ccoc3C)nn2CCO)ccc1F | -14.6 |
| C[S+]([O-])c1ccc(CNc2ccc(F)cc2OC(F)F)cc1 (configuration not stated) | 0.752 |
| CC(C)CN(C(=O)Nc1cccc(C(=O)N(C)C)c1)C1CC1 | -15.2 |

| SMILES | cytotoxicity at 10 µM [%] |
| --- | --- |
| NS(=O)(=O)N1CCc2ccc(NC(=O)CCc3ccncc3)cc21 | 2.68 |
| COc1ccc(CN2CCN(CCn3ccnc3)CC2)cc1F | -8.88 |
| Cc1c(C(=O)N(C)CC(C)O)sc2nc(C(F)(F)F)ccc12 (configuration not stated) | -0.943 |
| CC(C)c1noc(CN(C)C(c2ccc(F)cc2)c2cccnc2)n1 (configuration not stated) | 5.66 |
| CC(=O)N(C)c1nc(CN2CCN(c3nccs3)CC2)cs1 | -12.5 |
| O=C(Nc1cc(CSCCO)ccn1)c1ccc(Cl)o1 | -7.76 |
| CN(C)S(=O)(=O)c1ccc(CN2CCC(c3ccccc3)C2)o1 (configuration not stated) | 17.5 |
| CC(C)CC(c1nc(-c2cnn(C)c2)no1)N1CCCCC1=O (configuration not stated) | -42 |
| Cc1ccc(CNCCOc2ccc(S(C)(=O)=O)cc2)cc1 | -9.12 |
| Cn1nnc2cc(C(=O)N3CCCC3Cc3ccccc3)ccc21 (configuration not stated) | -14.7 |
| Cn1ccnc1CN1CCc2c(COCC3CC3)nn(C)c2C1 | 8.68 |
| Cc1ccc2c(c1)C(N1CCOCC1)CC21CCNCC1 (configuration not stated) | -116 |
| CN1CCC(CO[C@H]2CN(C(=O)c3cccn3C)[C@@H]3COC[C@H]23)CC1 | -109 |
| c1ccc(OC[C@H]2CCC[C@]23CN(Cc2nccs2)CCO3)nc1 | 3.34 |
| CN1CCN(CC2CC2)C(=O)c2cnc(N3CC[C@@H](O)C3)nc21 | 2.19 |
| CC(C)CN(Cc1ccccn1)Cc1ccccc1C(=O)O | 2.51 |
| CCS(=O)(=O)c1ncc(CN2CCN(C)CC2)n1CCc1ccccc1 | 2.44 |
| Cc1nn(C)cc1C(=O)N1CCCn2nc(CN3CC[C@H](F)C3)cc2C1 | -7.88 |
| CCC1CN(C(=O)c2cc(C(C)=O)c(C)[nH]c2=O)CCN1C(C)C (configuration not stated) | 6.03 |
| COCc1ncc(CN2CCN(C)C(=O)C2C)cn1 (configuration not stated) | 1.31 |
| c1cncc(OCCCNC2COc3ccccc3C2)c1 (configuration not stated) | -7.84 |

| SMILES | cytotoxicity at 10 µM [%] |
| --- | --- |
| c1cc(CN2CCC(CCn3cccn3)CC2)cc(Cn2cccn2)c1 | -1.58 |
| CN(CCN1CCCCC1=O)Cc1cc2cc3c(cc2[nH]c1=O)OCO3 | -6.21 |
| O=C(c1cccnc1)C1CCCN(c2nnc(C3CC3)o2)C1 (configuration not stated) | 6.59 |
| CC(Nc1ncnc2sccc12)c1cnn(C)c1 (configuration not stated) | -2.63 |
| Cc1nsc(NC(=O)NC2(CN3CCOCC3)CCCC2)n1 | 3.89 |
| CC1CCC(NCCCN2CCOCC2)CC1 (configuration not stated) | -6.58 |
| CN1CCN(C(=O)c2cn3ccsc3n2)[C@H]2CS(=O)(=O)C[C@H]21 | -1.27 |
| Cc1nc(N)ncc1C(=O)N1CCCC(CCc2ccc(F)c(F)c2)C1 (configuration not stated) | -4.51 |
| COCCNC(=O)c1cnc(C)nc1C | 24.5 |
| Cn1cc(CN(CC2(O)CNCCOC2)C2CCCCC2)cn1 (configuration not stated) | 3.09 |
| Cc1cc(C(F)(F)F)nc(CNC(=O)CCC2CCCCN2C)n1 (configuration not stated) | -59 |
| COCc1ncc(CN(CCN(C)C)Cc2ccc(C)s2)cn1 | -57.1 |
| CCOC(=O)N1CCN(C(=O)c2ccc3ccn(C)c3c2)CC1 | -6.57 |
| CN1CCN(C[C@@H]2CN(C(=O)c3ccccc3C#N)C[C@@H]2CO)CC1 | -24.7 |
| Cc1cccc(CN2CCC(N(C)Cc3nnc(C4CC4)n3C)C2)c1 (configuration not stated) | -6.04 |
| CN(C)c1cc(C(=O)N2CCCN(c3cccnn3)CC2)ccn1 | -8.19 |
| Cc1cc(OCC(=O)NS(=O)(=O)c2cccnc2)ccc1Cl | 0.544 |
| Cc1ccc(-c2noc(CN3CCc4cncnc4C3)n2)cc1 | 1.04 |
| COc1cc(Cl)ccc1C(=O)N1CCCC(c2cc(C)[nH]n2)C1 (configuration not stated) | 72.5 |
| CC(C)c1nccn1C1CCCN(C(=O)c2cnc[nH]2)C1 (configuration not stated) | -0.808 |
| Nc1nc(CN2CCOC(Cn3cncn3)C2)nc2ccccc12 (configuration not stated) | -0.734 |

| SMILES | cytotoxicity at 10 µM [%] |
| --- | --- |
| c1ccc(OCCCNCCn2cccn2)cc1 | -5.46 |
| O=C(NCCNc1cnccn1)C1CCN(C(=O)N2CCCC2)CC1 | -0.577 |
| CC(C(=O)N1CCN(c2cnccn2)CC1)n1cncn1 (configuration not stated) | 8.37 |
| CC(NC(=O)CN(C)S(C)(=O)=O)c1nnc2n1CCCCC2 (configuration not stated) | -10.2 |
| CCc1nc(C2CCCN(C(=O)c3ccc4c(c3)nnn4C)C2)no1 (configuration not stated) | -3.3 |
| COCCc1noc(CNCC2CCCN2c2cccnn2)n1 (configuration not stated) | 4.33 |
| Cn1cnnc1C1CCCN(C(=O)NCCOc2ccccc2)C1 (configuration not stated) | 7.48 |
| COc1ccc(CC(=O)N2CC[C@@H](OC)[C@@H]2Cc2cccnc2)cc1 | 8.48 |
| CN(C)C[C@H]1OC[C@@H]2CCN(S(=O)(=O)c3cccs3)C[C@@H]21 | 3.04 |
| Cn1cc(CN2CCC3(CC2)CCN(C(=O)c2cscn2)C3)cn1 | -2.45 |
| CCN1CC2(CC1=O)CN(Cc1ccncc1)CCN(C(=O)C(C)C)C2 (configuration not stated) | -0.182 |
| Cc1cc(CN2CC[C@H]3[C@H]2CCN3CC(=O)N(C)C)oc1C | -5.6 |
| O=S(=O)(c1cccnc1)N1C[C@H]2CCC[C@@]2(COc2ccccn2)C1 | 7.05 |
| O=C([C@@H]1CSCN1)N1CC2(CCNCC2)c2cc(Cl)ccc21 | 4.33 |
| COCCN1CCC2(CCN(Cc3ccc(OC)cc3)CC2)C1=O | 2.88 |
| CCCN1CCC[C@]2(CCC(=O)N2Cc2ccncc2)[C@H]1CC | -1.16 |
| Cn1cnc2c(-c3ccccc3)nc(C3CCNCC3)cc21 | -109 |
| Cc1ccc(CN2CC[C@H]3C[C@H](C(=O)N4CCCO4)O[C@@H]3C2)o1 | 7.11 |
| Cc1cnn(CCC(=O)N2C[C@@H]3CC[C@H]2CN(CC(=O)N(C)C)C3)c1 | -10 |

Source: ChEMBL document CHEMBL4513216, “Probing the Open Global Health Chemical Diversity Library for Multistage-Active Starting Points for Next-Generation Antimalarials” (ACS Infect Dis, 2020)
